Results from ChEMBL document CHEMBL1131139, “Synthesis and antibacterial activity of ketolides (6-O-methyl-3-oxoerythromycin derivatives): a new class of antibacterials highly potent against macrolide-resistant and -susceptible respiratory pathogens” (1998).
≈ marks a conversion by molar mass, not a printed value.

Experiments:
Staphylococcus aureus [1] = test: In vitro inhibitory activity against Staphylococcus aureus (EryRc 011CB20); type: functional
Method in brief: (§1)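 Two-fold agar dilution on Mueller-Hinton agar (pH 7.4). Inoculum from overnight plate cultures suspended in Mueller-Hinton broth, adjusted to 10^9 CFU/mL, diluted 1:200 and spotted by multipoint inoculator at about 10^4 CFU/spot. Plates incubated 37 °C for 20 h. MIC taken as lowest concentration with no visible growth.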

Haemophilus [2] = test: In vitro inhibitory activity against Haemophilus AmpS (43); type: functional
[3] = system: Staphylococcus epidermidis; test: In vitro inhibitory activity against Staphylococcus epidermidis (EryRi 012GO11i); type: functional; method in brief: as §1
Staphylococcus aureus [4] = test: In vitro inhibitory activity against Staphylococcus aureus (EryRi 011GO25i); type: functional; method in brief: as §1
Streptococcus pneumoniae [5] = test: In vitro inhibitory activity against Streptococcus pneumoniae (032UC1); type: functional; method in brief: as §1
Enterococcus [6] = test: In vitro inhibitory activity against enterococci EryRi (19); type: functional
[7] = In vitro inhibitory activity against Pneumococci EryRc (34); type: functional
Streptococcus pyogenes [8] = test: (§2) In Vivo evaluation for its effective dose against Streptococcus pyogenes (02A1UC1); type: functional
Method in brief: (§3)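 Male Charles River CD1 mice, 20-22 g, 10 per dose group, infected intraperitoneally with 0.5 mL diluted overnight broth culture (physiological buffer or 5% hog mucine) at 10-100 times the minimal lethal dose. Compound suspended in carboxymethylcellulose, 0.5 mL given orally immediately and 4 h postinfection. Survival followed 8-10 days; ED50 (unitary dose protecting 50% from death) by Litchfield-Wilcoxon probit method.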

Streptococcus pneumoniae [9] = test: (§4) In Vivo evaluation for its effective dose against Streptococcus pneumoniae (030SJ1 EryRc); type: functional; method in brief: as §3
Escherichia coli = test: In vitro inhibitory activity against Escherichia coli (250 UC5); type: functional; method in brief: as §1
Haemophilus influenzae [10] = test: (§5) In Vivo evaluation for its effective dose against Haemophilus influenzae (351GR1); type: functional; method in brief: as §3
Enterococcus [11] = test: In vitro inhibitory activity against enterococci EryRc (13); type: functional
Streptococcus sp. [12] = test: In vitro inhibitory activity against Streptococci EryRi (98); type: functional
Haemophilus influenzae [13] = test: (§6) In Vivo evaluation for its effective dose against Haemophilus influenzae (351TO19 AmpR beta (-)); type: functional; method in brief: as §3
Streptococcus pyogenes [14] = test: In vitro inhibitory activity against Streptococcus pyogenes (02A1UC1); type: functional; method in brief: as §1
Streptococcus pneumoniae [15] = test: (§7) In Vivo evaluation for its effective dose against Streptococcus pneumoniae (030RO1 EryRi); type: functional; method in brief: as §3
[16] = In vitro inhibitory activity against Pneumococci PenR (65); type: functional
Haemophilus influenzae [17] = test: In vitro inhibitory activity against Haemophilus influenzae (351HT3); type: functional; method in brief: as §1
Haemophilus [18] = test: In vitro inhibitory activity against Haemophilus AmpR (37); type: functional
Staphylococcus aureus [19] = test: (§8) In Vivo evaluation for its effective dose against Staphylococcus aureus (011UC4).; type: functional; method in brief: as §3
Streptococcus pneumoniae [20] = test: In vitro inhibitory activity against Streptococcus pneumoniae (EryRc 030SJ1); type: functional; method in brief: as §1
Haemophilus influenzae [21] = test: (§9) In Vivo evaluation for its effective dose against Haemophilus influenzae (351RD7 AmpR beta (+)); type: functional; method in brief: as §3
Streptococcus pneumoniae [22] = test: (§10) In Vivo evaluation for its effective dose against Streptococcus pneumoniae (032UC1); type: functional; method in brief: as §3
Streptococcus sp. [23] = test: In vitro inhibitory activity against Streptococci EryR (27); type: functional
Streptococcus pneumoniae [24] = test: In vitro inhibitory activity against Streptococcus pneumoniae (EryRi 030SJ5i); type: functional; method in brief: as §1
Staphylococcus sp. [25] = test: In vitro inhibitory activity against Staphylococci EryRi (65); type: functional
Streptococcus pneumoniae [26] = test: (§11) In Vivo evaluation for its effective dose against Streptococcus pneumoniae (030Cr29 EryRc); type: functional; method in brief: as §3
Staphylococcus aureus [27] = test: In vitro inhibitory activity against Staphylococcus aureus (011UC4); type: functional; method in brief: as §1
Haemophilus influenzae [28] = test: In vitro inhibitory activity against Haemophilus influenzae (351CB12); type: functional; method in brief: as §1
Streptococcus pneumoniae [29] = test: (§12) In Vivo evaluation for its effective dose against Streptococcus pneumoniae (030MV2 EryRc); type: functional; method in brief: as §3
Staphylococcus aureus [30] = test: (§13) In Vivo evaluation for its effective dose against Staphylococcus aureus (011GO25 EryRi.; type: functional; method in brief: as §3
Streptococcus pneumoniae [31] = test: (§14) In Vivo evaluation for its effective dose against Streptococcus pneumoniae (030SJ6 EryRc); type: functional; method in brief: as §3
Staphylococcus sp. [32] = test: In vitro inhibitory activity against Staphylococci EryRc (13); type: functional
Mus musculus [33] = test: as §2; type: functional; method in brief: as §3
Mus musculus [34] = test: as §4; type: functional; method in brief: as §3
Mus musculus [35] = test: as §5; type: functional; method in brief: as §3
Streptococcus sp [36] = test: In vitro inhibitory activity against Streptococci EryRi (98)
Mus musculus [37] = test: as §6; type: functional; method in brief: as §3
Mus musculus [38] = test: as §7; type: functional; method in brief: as §3
Mus musculus [39] = test: as §8; type: functional; method in brief: as §3
Mus musculus [40] = test: as §9; type: functional; method in brief: as §3
Mus musculus [41] = test: as §10; type: functional; method in brief: as §3
Streptococcus sp [42] = test: In vitro inhibitory activity against Streptococci EryRi (98); remark: listed apart in the source
Streptococcus sp [43] = test: In vitro inhibitory activity against Streptococci EryR (27)
Mus musculus [44] = test: as §11; type: functional; method in brief: as §3
Streptococcus sp [45] = test: In vitro inhibitory activity against Streptococci EryR (27); remark: listed apart in the source
Mus musculus [46] = test: as §12; type: functional; method in brief: as §3
Mus musculus [47] = test: as §13; type: functional; method in brief: as §3
Mus musculus [48] = test: as §14; type: functional; method in brief: as §3

With `CC[C@H]1OC(=O)[C@H](C)[C@@H](O[C@H]2C[C@@](C)(OC)[C@@H](O)[C@H](C)O2)[C@H](C)[C@@H](O[C@@H]2O[C@H](C)C[C@H](N(C)C)[C@H]2O)[C@](C)(O)C[C@@H](C)CN(C)[C@H](C)[C@@H](O)[C@]1(C)O` [AZITHROMYCIN] the MIC (Staphylococcus aureus [1]) was 40 µg/mL (≈ 53.4 µM), the MIC50 (Haemophilus [2]) was 0.15 µg/mL (≈ 0.2 µM) and the MIC90 (Haemophilus [2]) was 1.2 µg/mL (≈ 1.6 µM). The MIC [3] was 40 µg/mL (≈ 53.4 µM), the MIC (Staphylococcus aureus [4]) was 40 µg/mL (≈ 53.4 µM) and the MIC (Streptococcus pneumoniae [5]) was 0.15 µg/mL (≈ 0.2 µM). The MIC50 (Enterococcus [6]) was 40 µg/mL (≈ 53.4 µM), the MIC90 (Enterococcus [6]) was 40 µg/mL (≈ 53.4 µM) and the MIC50 [7] was 40 µg/mL (≈ 53.4 µM). For the same compound, the MIC90 [7] was 40 µg/mL (≈ 53.4 µM), the ED50 (Streptococcus pyogenes [8]) was 16 mg/kg and the ED50 (Streptococcus pneumoniae [9]) was greater than 100 mg/kg. For the same compound, the MIC (Escherichia coli) was 20 µg/mL (≈ 26.7 µM), the ED50 (Haemophilus influenzae [10]) was 109 mg/kg and the MIC50 (Enterococcus [11]) was 10 µg/mL (≈ 13.4 µM). The MIC90 (Enterococcus [11]) was 40 µg/mL (≈ 53.4 µM), the MIC50 (Streptococcus sp. [12]) was 40 µg/mL (≈ 53.4 µM) and the MIC90 (Streptococcus sp. [12]) was 40 µg/mL (≈ 53.4 µM). It also gave an ED50 (Haemophilus influenzae [13]) of 368 mg/kg, an MIC (Streptococcus pyogenes [14]) of 0.6 µg/mL (≈ 0.801 µM) and an ED50 (Streptococcus pneumoniae [15]) greater than 100 mg/kg. It also gave an MIC50 [16] of 2.5 µg/mL (≈ 3.34 µM), an MIC90 [16] of 40 µg/mL (≈ 53.4 µM) and an MIC (Haemophilus influenzae [17]) of 1.2 µg/mL (≈ 1.6 µM). It also gave an MIC50 (Haemophilus [18]) of 0.3 µg/mL (≈ 0.401 µM), an MIC90 (Haemophilus [18]) of 1.2 µg/mL (≈ 1.6 µM) and an ED50 (Staphylococcus aureus [19]) of 60 mg/kg. The MIC (Streptococcus pneumoniae [20]) was 40 µg/mL (≈ 53.4 µM), the ED50 (Haemophilus influenzae [21]) was 117 mg/kg and the ED50 (Streptococcus pneumoniae [22]) was greater than 50 mg/kg. The MIC50 (Streptococcus sp. [23]) was 10 µg/mL (≈ 13.4 µM), the MIC90 (Streptococcus sp. [23]) was 40 µg/mL (≈ 53.4 µM) and the MIC (Streptococcus pneumoniae [24]) was 40 µg/mL (≈ 53.4 µM). For the same compound, the MIC50 (Staphylococcus sp. [25]) was 40 µg/mL (≈ 53.4 µM), the MIC90 (Staphylococcus sp. [25]) was 40 µg/mL (≈ 53.4 µM) and the ED50 (Streptococcus pneumoniae [26]) was greater than 100 mg/kg. The MIC (Staphylococcus aureus [27]) was 0.3 µg/mL (≈ 0.401 µM), the MIC (Haemophilus influenzae [28]) was 1.2 µg/mL (≈ 1.6 µM) and the ED50 (Streptococcus pneumoniae [29]) was greater than 100 mg/kg. It also gave an ED50 (Staphylococcus aureus [30]) greater than 100 mg/kg and an ED50 (Streptococcus pneumoniae [31]) greater than 100 mg/kg.

For `CC[C@H]1OC(=O)[C@H](C)[C@@H](O[C@H]2C[C@@](C)(OC)[C@@H](O)[C@H](C)O2)[C@H](C)[C@@H](O[C@@H]2O[C@H](C)C[C@H](N(C)C)[C@H]2O)[C@](C)(OC)C[C@@H](C)C(=O)[C@H](C)[C@@H](O)[C@]1(C)O` [CLARITHROMYCIN], the MIC (Staphylococcus aureus [1]) was 40 µg/mL (≈ 53.5 µM), the MIC50 (Haemophilus [2]) was 1.2 µg/mL (≈ 1.6 µM) and the MIC90 (Haemophilus [2]) was 5 µg/mL (≈ 6.68 µM). It also gave an MIC [3] of 40 µg/mL (≈ 53.5 µM), an MIC50 (Staphylococcus sp. [32]) of 40 µg/mL (≈ 53.5 µM) and an MIC90 (Staphylococcus sp. [32]) of 40 µg/mL (≈ 53.5 µM). It also gave an MIC (Staphylococcus aureus [4]) of 40 µg/mL (≈ 53.5 µM), an MIC (Streptococcus pneumoniae [5]) of 0.04 µg/mL (≈ 0.0535 µM) and an MIC50 (Enterococcus [6]) of 1.2 µg/mL (≈ 1.6 µM). For the same compound, the MIC90 (Enterococcus [6]) was 10 µg/mL (≈ 13.4 µM), the MIC50 [7] was 40 µg/mL (≈ 53.5 µM) and the MIC90 [7] was 40 µg/mL (≈ 53.5 µM). It also gave an ED50 (Mus musculus [33]) of 16 mg/kg, an ED50 (Mus musculus [34]) greater than 100 mg/kg and an MIC (Escherichia coli) of 40 µg/mL (≈ 53.5 µM). The ED50 (Mus musculus [35]) was 346 mg/kg, the MIC90 (Streptococcus sp [36]) was 40 µg/mL (≈ 53.5 µM) and the ED50 (Mus musculus [37]) was 600 mg/kg. The MIC (Streptococcus pyogenes [14]) was 0.08 µg/mL (≈ 0.107 µM), the ED50 (Mus musculus [38]) was greater than 100 mg/kg and the MIC50 [16] was 0.3 µg/mL (≈ 0.401 µM). The MIC90 [16] was 40 µg/mL (≈ 53.5 µM), the MIC (Haemophilus influenzae [17]) was 2.5 µg/mL (≈ 3.34 µM) and the MIC50 (Haemophilus [18]) was 2.5 µg/mL (≈ 3.34 µM). The MIC90 (Haemophilus [18]) was 10 µg/mL (≈ 13.4 µM), the ED50 (Mus musculus [39]) was 12.6 mg/kg and the MIC (Streptococcus pneumoniae [20]) was 40 µg/mL (≈ 53.5 µM). It also gave an ED50 (Mus musculus [40]) of 109 mg/kg, an ED50 (Mus musculus [41]) greater than 50 mg/kg and an MIC50 (Streptococcus sp [42]) of 40 µg/mL (≈ 53.5 µM). For the same compound, the MIC90 (Streptococcus sp [43]) was 40 µg/mL (≈ 53.5 µM), the MIC (Streptococcus pneumoniae [24]) was 40 µg/mL (≈ 53.5 µM) and the MIC50 (Staphylococcus sp. [25]) was 40 µg/mL (≈ 53.5 µM). The MIC90 (Staphylococcus sp. [25]) was 40 µg/mL (≈ 53.5 µM), the ED50 (Mus musculus [44]) was greater than 100 mg/kg and the MIC50 (Streptococcus sp [45]) was 1.2 µg/mL (≈ 1.6 µM). The MIC (Staphylococcus aureus [27]) was 0.3 µg/mL (≈ 0.401 µM), the MIC (Haemophilus influenzae [28]) was 2.5 µg/mL (≈ 3.34 µM) and the ED50 (Mus musculus [46]) was greater than 100 mg/kg. The ED50 (Mus musculus [47]) was greater than 100 mg/kg and the ED50 (Mus musculus [48]) was greater than 100 mg/kg.
